Bioassay records from PubChem BioAssay.
DAT uptake mod: modulates human dopamine transporter uptake under cocaine | B-score at 10 µM | 1.3% of 110,000 active | AID 449768 | LLC-PK1 hDAT cells, [14C]-dopamine uptake with cocaine IC80; actives deviate in either direction;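 active means Z score or B-score, a plate-position-corrected score, falls beyond the plate's 99.7% confidence bounds, in either direction; inactive means both scores lie inside the 99.7% bounds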;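 further: scored against the spread of the other compound wells on the same plate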
Target sequence (Q01959 whole entry, looked up): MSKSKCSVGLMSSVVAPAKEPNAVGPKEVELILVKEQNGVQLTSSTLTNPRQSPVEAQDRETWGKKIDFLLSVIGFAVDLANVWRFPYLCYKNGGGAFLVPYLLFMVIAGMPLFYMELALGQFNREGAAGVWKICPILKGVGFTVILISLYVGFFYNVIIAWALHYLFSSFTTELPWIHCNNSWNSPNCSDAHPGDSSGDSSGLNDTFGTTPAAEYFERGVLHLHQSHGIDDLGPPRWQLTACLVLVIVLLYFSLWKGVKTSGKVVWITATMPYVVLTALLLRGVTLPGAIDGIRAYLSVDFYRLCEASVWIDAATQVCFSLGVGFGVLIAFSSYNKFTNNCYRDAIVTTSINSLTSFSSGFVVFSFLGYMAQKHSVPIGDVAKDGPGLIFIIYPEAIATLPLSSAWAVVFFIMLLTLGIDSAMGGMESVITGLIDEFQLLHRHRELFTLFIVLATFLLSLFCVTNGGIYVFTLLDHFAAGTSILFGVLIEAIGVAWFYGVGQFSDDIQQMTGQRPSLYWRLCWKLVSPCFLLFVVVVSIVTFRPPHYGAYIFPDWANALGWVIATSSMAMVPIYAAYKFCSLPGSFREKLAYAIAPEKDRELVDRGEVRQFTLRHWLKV
D1 mod: allosterically modulates the human D1 dopamine receptor; P21728; HEK293 D1, CRE-luciferase, dopamine EC30 potentiation; actives deviate in either direction; B-score at 10 µM; 5.9% of 58,000 active;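 active means luminescence count or its row- and column-corrected plate score outside the 99.7% band of the plate's sample wells, on either side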
HEK293 NFkB inh: lowers PMA/ionomycin-induced NF-kB signal in HEK293 cells; HEK-293 NF-kB luciferase reporter, luminescence; inhibition, % at 3 µM; 0.21% of 62,000 active; AID 465;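 active means inhibition above the mean of all tested compounds plus 3 SD, cut at about 40% in these data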;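 further: 0% = stimulated DMSO wells and 100% = 10 µM reference inhibitor 5653914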
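Reagent: PMA plus ionomycin mix as NF-kB-activating stimulus. Assay system: NF-kB luciferase reporter HEK-293 cells. Technique: luminescence from luciferase substrate reagent. Incubation: 1 h compound pre-incubation, 16 h PMA/ionomycin at 37 °C. Benchmarks: DMSO only as uninhibited control, 10 µM reference inhibitor as full inhibition. Repeats: tested once.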
Jurkat tox 60K: reduces viability or proliferation of Jurkat cells. Jurkat E6.1 viability, ATP luminescence, 48 h. 1.2% of 56,000 active. inhibition, % at 4 µM. AID 463;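 active means inhibition above the mean inhibition of all tested compounds plus 3 SD, cut at about 28% in these data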
M1 antag: antagonists of rat M1 muscarinic receptor | P08482 | CHO-M1 cells, Fluo-4 calcium, ACh EC80 antagonist mode; hits give low values | B-score at 10 µM | 3.4% of 64,000 active;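 active means calcium fluorescence response, raw or row-and-column corrected B-score, differing from the plate sample mean either way at a set confidence level, mostly lower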
M1 ag: M1 muscarinic receptor agonism; CHO-M1 cells, Fluo-4 calcium fluorescence, agonist mode; hits give high values; AID 626; 3% of 64,000 active; B-score at 10 µM;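 active means fluorescence rise, raw or as B-score row- and column-corrected plate score, outside the 99.7% band of its plate's samples, either direction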
* hit, by the source's call; . = not tested or not shown. Sampled rows, rich in hits. Any-hit rate of the full collection: about 7.6%.

SMILES | DAT uptake mod | D1 mod | HEK293 NFkB inh | Jurkat tox 60K | M1 antag | M1 ag
CCOc1ccccc1COC(=O)c1cccc(-n2cnnn2)c1 | -0.96 | 10* | 13 | 11 | -0.28 | 0.27
CCOc1ccc(Br)cc1C1C(C(=O)OC)=C(N)Oc2cc(N(C)C)ccc21 (stereo not drawn) | -0.34 | . | . | . | . | .
COC(=O)COc1cccc(NS(=O)(=O)c2ccc(NC(C)=O)cc2)c1 | 0.54 | -0.2 | -4 | 6 | 0.23 | -0.11
CC(C)c1nc2oc3c(NCc4ccccn4)ncnc3c2c2c1COC(C)(C)C2 | . | 8.7* | 8 | 1 | 0.42 | 4.6*
COc1ccccc1NC(=O)c1cc2n(n1)C(C(F)(F)F)CC(c1ccc3c(c1)OCO3)N2 (stereo not drawn) | 0.25 | -0.14 | 16 | 0 | 0.8* | -0.28
CCOc1cc(C(=O)Nc2cc(C)ccn2)cc(OCC)c1OCC | 3* | -1.5 | 6 | 8 | -0.79 | 0.72
O=C(Nc1ccc(CN2CCOCC2)cc1)c1cc2ccccn2n1 | 0.22 | -7.3* | -7 | 4 | 0.015 | -1.2
COc1ccc(-c2nnnn2-c2ccccc2OC)cc1 | 0.13 | 1 | 5 | 48* | -0.77 | 0.045
O=C(CNS(=O)(=O)c1cccs1)N1CCN(c2ccccn2)CC1 | -1.3 | -0.83 | 16 | 1 | 0.4 | -0.15
Cc1ccc(S(=O)(=O)Cc2ccc(C(=O)N3CCCCCC3)o2)cc1 | 1.2 | 0.022 | 5 | 2 | -0.66 | -1.2
CC(C)N(C=O)C1(C(=O)NC2CCCCC2)CCCCC1 | 0.93 | -3.3* | 6 | 2 | 0.13 | 1
Cc1ccc(C(=O)CCC(=O)Nc2cccnc2)cc1C | -8.5* | 0.5 | 2 | -5 | -0.85 | -0.38
O=C1C=C(NCCN2CCOCC2)C(=O)c2cnccc21 | -1.5 | . | . | . | . | .
CCOC(=O)CCS(=O)(=O)c1nc(-c2ccccc2)cc(C(F)(F)F)n1 | -0.078 | 1.5 | 10 | 68* | 0.0097 | 0.86
COc1ccc(S(=O)(=O)NCc2ccccn2)cc1Cl | -0.026 | -0.29 | -2 | 4 | -0.25 | -0.97
Cc1cccc(NC(=O)c2cc(-c3ccco3)nc3ccccc23)n1 | -0.54 | -3.7* | 18 | 5 | -2 | -0.21
Cc1ccc(C)c(N2CCN(C(=O)CC3Sc4ccccc4NC3=O)CC2)c1 (stereo not drawn) | 3.4* | 0.71 | 9 | 4 | 0.73 | -1.4
O=c1c2ccccc2nc(SCc2cn3ccsc3n2)n1-c1ccccc1 | 0.095 | . | 12 | 6 | . | .
Cc1ccc(C(=O)NNC(=O)CSc2nnc3c(n2)[nH]c2ccc(F)cc23)cc1 | -0.028 | . | . | . | . | .
Cc1nc(N)sc1-c1csc(Nc2ccc(Cl)cn2)n1 | 4.5* | 1.1 | 6 | 12 | -0.14 | -0.5
Cn1c(=O)c2c(nc(CN3CCc4ccccc4C3)n2CCc2ccccc2)n(C)c1=O | . | -0.27 | -2 | -3 | -0.57 | -0.092
Cc1cccc(Oc2ncnc3onc(C)c23)c1 | 0.065 | . | . | . | . | .
COC(=O)c1c(C)nc2c(c(SC)nn2-c2ccccc2)c1N | -2.7 | . | . | . | . | .
CCOC(=O)c1c(NC(=O)CCN2CCOCC2)sc2c1CC(C)(C)OC2 | 2.8* | 2 | . | . | -0.25 | 0.74
Cn1c(CCCNC(=O)c2ccccc2)nc2ccccc21 | -0.81 | -3.5* | -5 | . | 1.5 | -0.89
SMILES | DAT uptake mod | D1 mod | HEK293 NFkB inh | Jurkat tox 60K | M1 antag | M1 ag
CCNS(=O)(=O)c1ccc2c3c(cccc13)C(=O)N2 | -0.091 | . | . | . | . | .
Nc1nc2n(n1)C(c1ccccc1Cl)CC(c1ccc(F)cc1)N2 (stereo not drawn) | 0.3 | 1.8 | 9 | 3 | 0.31 | -0.24
Cc1ccc(C)n1-c1sc2c(c1C#N)CCCC2 | 1.5 | . | . | . | . | .
CCOC(=O)Nc1ccc2c(c1)N(C(=O)CCN1CCN(C)CC1)c1ccccc1S2 | -0.39 | . | . | . | . | .
CCCCNC(=O)C1c2cc(OC)c(OC)cc2C(=O)N(C)C1c1ccc(OC)cc1 (stereo not drawn) | 0.47 | 1.7 | 9 | . | -0.02 | 0.14
CCC(C)Oc1ccccc1C1CC(=O)NC2=C1C(=O)CCC2 (stereo not drawn) | 1.1 | 0.4 | 9 | 40* | -0.21 | -1.4
COc1cc(C)nc(N2CCCC(C(=O)NC3CCC(C)CC3)C2)n1 (stereo not drawn) | -0.057 | -0.017 | -9 | -3 | -16* | 1.1
CC1(C)Cc2c(sc3c2c(=N)n(Cc2ccco2)c(=O)n3CC(=O)Nc2ccc(Cl)cc2)CO1 | 2* | . | 12 | -8 | 0.034 | -0.6
Cc1cc2n(n1)C(c1ccc(N(C)C)cc1)Nc1ccccc1-2 (stereo not drawn) | -0.57 | 1.1 | -12 | 0 | 0.1 | -0.0077
COc1ccc(C(=O)NC(NC(=S)Nc2ccc(S(N)(=O)=O)cc2)C(Cl)(Cl)Cl)cc1 (stereo not drawn) | -2.3* | . | . | . | . | .
COc1ccccc1C1CC(=O)Nc2cc3c(cc21)OCCO3 (stereo not drawn) | 0.65 | -2 | 32 | 92* | 0.032 | -0.012
CCOC(=O)N1CCC(N2C(=O)c3ccccc3C2Nc2ccc3c(c2)OCCO3)CC1 (stereo not drawn) | -0.57 | -3.1* | 11 | 7 | 0.4 | 0.16
COc1cc(O)c(C(CCN2CCCC(C)C2)c2ccc(N(C)C)cc2)c(OC)c1 (stereo not drawn) | 2.2* | . | . | . | . | .
CCC1CCCCN1S(=O)(=O)c1ccc(C(=O)Nc2nnc(-c3cccs3)o2)cc1 (stereo not drawn) | -0.22 | -2 | 34 | 82* | 0.15 | -1.4
CC(=O)Nc1ccc(S(=O)(=O)c2ccc(N)cc2)cc1 | 2* | 0.22 | 8 | -3 | 0.76 | -0.35
CN(C)c1nc(Oc2ccc(=O)n(-c3ccccc3)n2)nc(N2CCOCC2)n1 | 0.0014 | 5.6* | 6 | 0 | -0.32 | -0.098
CCn1c(SCC(=O)Nc2ccc3c(c2)c2ccccc2n3CC)nnc1-c1cnccn1 | 2.5* | . | 16 | 9 | 0.61 | -0.29
CC(C)(C)NS(=O)(=O)c1ccc(CCC(=O)N2CCOCC2)cc1 | -0.67 | -0.72 | 11 | . | 0.15 | 0
Cc1noc(/C=C/N(C)C)c1S(=O)(=O)N1CCc2ccccc21 | 1.5 | 0.56 | 23 | -1 | 1.3* | 1.2
Cn1c(=O)c2c(nc(N3CCOCC3)n2CCCNC2=NCCCCC2)n(C)c1=O | -0.5 | . | . | . | . | .
O=C(Nc1ccc2c(c1)OCO2)c1ccc(CN2CCOCC2)cc1 | 0.35 | 0.45 | -17 | 3 | -0.35 | -2.3
Cc1ccc(C2NC(=O)c3ccccc3N2)s1 (stereo not drawn) | -0.41 | -0.2 | -17 | 75* | -0.56 | -0.016
Brc1ccc(-c2nnc3n2CCCCC3)cc1 | -0.027 | . | . | . | . | .
CCOc1ccc2nc(NC3=NCN(CC4CCCO4)CN3)nc(C)c2c1 (stereo not drawn) | . | -0.25 | 3 | -1 | 0 | -0.42
CCOC(=O)CC1C(=O)NCCN1Cc1cccc(C(F)(F)F)c1 (stereo not drawn) | -0.4 | -0.48 | 9 | -5 | -0.15 | 1
O=C(Nc1ccc(Cc2ccc(NC(=O)N3CCOCC3)cc2)cc1)N1CCOCC1 | -0.34 | 0.6 | 8 | -2 | 0.11 | 0.00087
O=C(CN1CCCN(Cc2ccc(F)cc2Cl)C1=O)NCc1ccccc1 | 2.6* | 0.65 | 10 | 10 | 1.6 | -1.8
Cc1ccc(C(=O)Nc2c3c(nn2C(C)(C)C)CS(=O)(=O)C3)cc1C | -0.22 | -2.9* | 6 | . | 0.012 | 0.36
O=C(O)C1CCC(=O)N1C1c2ccccc2Oc2ccccc21 (stereo not drawn) | -0.09 | . | 12 | -1 | -0.8 | 0.29
